Assays:
Assay type in all cases: functional
[1] = tested on: Staphylococcus epidermidis; test: Ratio of levofloxacin MIC to compound MIC for extended spectrum beta-lactamases-producing methicillin-sensitive Staphylococcus epidermidis 10-11 after 18-24 hrs by two-fold serial dilution method
In short: (§1)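 MICs were determined by the standard twofold serial dilution method on agar media against the test strains, with levofloxacin run as a reference. MIC is the lowest concentration giving complete inhibition of bacterial growth after 18–24 h incubation at 35 °C. The ratio is levofloxacin MIC divided by test-compound MIC.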

[2] = tested on: Staphylococcus epidermidis; test: Antimicrobial activity against methicillin-resistant Staphylococcus epidermidis clinical isolate after 18-24 hrs by two-fold serial dilution method
[3] = tested on: Staphylococcus epidermidis; test: Antimicrobial activity against extended spectrum beta-lactamases-producing methicillin-sensitive Staphylococcus epidermidis 10-15 after 18-24 hrs by two-fold serial dilution method
In short: (§2)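 Agar-medium twofold serial dilution against Gram-positive and Gram-negative strains; MIC taken as the lowest compound concentration giving complete inhibition of bacterial growth after incubation at 35 °C for 18-24 h.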

[4] = tested on: Staphylococcus epidermidis; test: Ratio of levofloxacin MIC to compound MIC for extended spectrum beta-lactamases-producing methicillin-sensitive Staphylococcus epidermidis 10-15 after 18-24 hrs by two-fold serial dilution method; in short: as §1
[5] = tested on: Pseudomonas aeruginosa; test: Antimicrobial activity against extended spectrum beta-lactamases-producing Pseudomonas aeruginosa 10-18 after 18-24 hrs by two-fold serial dilution method; in short: as §2
[6] = tested on: Enterococcus faecium; test: Ratio of gemifloxacin MIC to compound MIC for Enterococcus faecium 10-9 after 18-24 hrs by two-fold serial dilution method
[7] = tested on: Enterococcus faecalis; test: Antimicrobial activity against Enterococcus faecalis 10-5 after 18-24 hrs by two-fold serial dilution method; in short: as §2
[8] = tested on: Staphylococcus aureus; test: Antimicrobial activity against Staphylococcus aureus ATCC […] after 18-24 hrs by two-fold serial dilution method; in short: as §2
[9] = tested on: Escherichia coli; test: Antimicrobial activity against Escherichia coli ATCC 25922 after 18-24 hrs by two-fold serial dilution method; in short: as §2
[10] = tested on: Klebsiella pneumoniae; test: Antimicrobial activity against extended spectrum beta-lactamases-producing Klebsiella pneumoniae 10-1 after 18-24 hrs by two-fold serial dilution method; in short: as §2
[11] = tested on: Klebsiella pneumoniae; test: Antimicrobial activity against extended spectrum beta-lactamases-producing Klebsiella pneumoniae 10-3 after 18-24 hrs by two-fold serial dilution method; in short: as §2
[12] = tested on: Klebsiella pneumoniae; test: Antimicrobial activity against Klebsiella pneumoniae 10-2 after 18-24 hrs by two-fold serial dilution method; in short: as §2
[13] = tested on: Enterococcus faecium; test: Antimicrobial activity against Enterococcus faecium 10-5 after 18-24 hrs by two-fold serial dilution method; in short: as §2
[14] = tested on: Streptococcus pneumoniae; test: Ratio of levofloxacin MIC to compound MIC for extended spectrum beta-lactamases-producing Streptococcus pneumoniae 10-1 after 18-24 hrs by two-fold serial dilution method
[15] = tested on: Staphylococcus aureus; test: Antimicrobial activity against extended spectrum beta-lactamases-producing methicillin-resistant Staphylococcus aureus 10-11 after 18-24 hrs by two-fold serial dilution method
In short: (§3)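 Agar twofold serial dilution MIC against clinical isolates. MIC was taken as the lowest concentration giving complete inhibition of bacterial growth after incubation at 35 °C for 18-24 h.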

[16] = tested on: Staphylococcus aureus; test: Antimicrobial activity against extended spectrum beta-lactamases-producing methicillin-resistant Staphylococcus aureus 10-15 after 18-24 hrs by two-fold serial dilution method; in short: as §3
[17] = tested on: Staphylococcus aureus; test: Ratio of levofloxacin MIC to compound MIC for extended spectrum beta-lactamases-producing methicillin-sensitive Staphylococcus aureus 10-13 after 18-24 hrs by two-fold serial dilution method; in short: as §1
[18] = tested on: Streptococcus pneumoniae; test: Antimicrobial activity against extended spectrum beta-lactamases-producing Streptococcus pneumoniae 10-4 after 18-24 hrs by two-fold serial dilution method; in short: as §2
[19] = tested on: Staphylococcus epidermidis; test: Antimicrobial activity against extended spectrum beta-lactamases-producing methicillin-resistant Staphylococcus epidermidis 10-13 after 18-24 hrs by two-fold serial dilution method; in short: as §3
[20] = tested on: Enterococcus faecium; test: Ratio of levofloxacin MIC to compound MIC for Enterococcus faecium 10-9 after 18-24 hrs by two-fold serial dilution method
[21] = tested on: Staphylococcus aureus; test: Ratio of gemifloxacin MIC to compound MIC for Staphylococcus aureus ATCC […] after 18-24 hrs by two-fold serial dilution method
[22] = tested on: Staphylococcus aureus; test: Ratio of levofloxacin MIC to compound MIC for Staphylococcus aureus ATCC […] after 18-24 hrs by two-fold serial dilution method

SMILES: COc1ccc(OC)c(CO/N=C2\CN(c3nc4c(cc3F)c(=O)c(C(=O)O)cn4C3CC3)CC2CN)c1.CS(=O)(=O)O (racemic)
- Ratio [1]: 8
- MIC50 [2]: 0.25 µg/mL
- MIC90 [2]: 4 µg/mL
- MIC [3]: 4 µg/mL
- Ratio [4]: 8
- MIC [5]: > 128 µg/mL
- Ratio [6]: 2
- MIC [7]: 0.25 µg/mL
- MIC [8]: < 0.008 µg/mL
- MIC [9]: 0.06 µg/mL
- MIC [10]: > 128 µg/mL
- MIC [11]: > 128 µg/mL
- MIC [12]: > 128 µg/mL
- MIC [13]: 4 µg/mL
- Ratio [14]: 8
- MIC [15]: 1 µg/mL
- MIC [16]: 0.125 µg/mL
- Ratio [17]: 8
- MIC [18]: 0.015 µg/mL
- MIC [19]: 0.25 µg/mL
- Ratio [20]: 8
- Ratio [21]: 2
- Ratio [22]: 8

From ChEMBL document CHEMBL2062435, “Synthesis and in vitro antibacterial activity of gemifloxacin derivatives containing a substituted benzyloxime moiety” (2012)
